Measured values gathered from unrelated publications.

Compound | test system | conditions | Papp
O=C(Nc1ccc2c(c1)B(O)OC2)c1ccccc1OCc1ccccc1 | PAMPA | 200 µM, 5 h, pH 7.4 | 1.2 ×10⁻⁶ cm/s
COCCOCCOCCOc1c(OC)cc2cc(C(=O)N3C[C@@H](CCl)c4c3cc(O)c3[nH]c(C(=O)OC)cc43)[nH]c2c1OC | PAMPA | 1 µM, 5 h, pH 7.4 | 4.2 ×10⁻⁶ cm/s
O=C(Nc1cccc(B(O)O)c1)c1cccc(OCc2ccccc2)c1 | PAMPA | 200 µM, 5 h, pH 7.4 | 0.1 ×10⁻⁶ cm/s
CC[C@@H](C)[C@@H]1NC(=O)[C@@H](CC(C)C)NC(=O)CN(C)C(=O)[C@H]([C@H](C)CC)NC(=O)[C@@H](CC(C)C)NC(=O)CN(C)C1=O | PAMPA |  | 38 ×10⁻⁶ cm/s
O=C(Nc1ccc2c(c1)B(O)OC2)c1cccc(OCc2c(Cl)cccc2Cl)c1 | PAMPA | 200 µM, 5 h, pH 7.4 | 0.91 ×10⁻⁶ cm/s
COc1ccc(C[C@@H]2NC(=O)[C@@H](CC(C)C)NC(=O)[C@H](CCSC)NC(=O)[C@H](CC(C)C)NC(=O)[C@@H](CC(C)C)NC(=O)[C@H]3CCCN3C2=O)cc1 | PAMPA | 10 µM, 7 h | 13 ×10⁻⁶ cm/s
COCCOCCOc1c(OC)cc2cc(C(=O)N3C[C@@H](CCl)c4c3cc(O)c3[nH]c(C(=O)OC)cc43)[nH]c2c1OC | PAMPA | 1 µM, 5 h, pH 7.4 | 3.6 ×10⁻⁶ cm/s
CN1CCN([C@@H](c2ccccc2)c2ccc(Cl)cc2)CC1 | PAMPA |  | 1830 ×10⁻⁶ cm/s
O=C1NC(=O)C(c2ccccc2)(c2ccccc2)N1 | PAMPA | 200 µM, 5 h, pH 7.4 | 6.1 ×10⁻⁶ cm/s
CC(NC(C)(C)C)C(=O)c1cccc(Cl)c1 (stereo not drawn) | PAMPA-BBB | 1 µM, 18 h | 16 ×10⁻⁶ cm/s
CNC(=O)[C@@H](NC(=O)c1cc(OCC2(C)COC2)c(C2CC2)cn1)C(C)(C)C | PAMPA |  | 5.17 ×10⁻⁶ cm/s
O=c1cc(-c2ccc(O)cc2)oc2cc(O)cc(O)c12 | PAMPA-BBB | 1 µM, 18 h | 13.9 ×10⁻⁶ cm/s
COc1ccc(C[C@@H]2NC(=O)[C@@H](CC(C)C)NC(=O)[C@H](C)NC(=O)[C@H](CC(C)C)NC(=O)[C@@H](CC(C)C)NC(=O)[C@H]3CCCN3C2=O)cc1 | PAMPA | 10 µM, 7 h | 19 ×10⁻⁶ cm/s
O=S(=O)(Nc1ccc2c(c1)B(O)OC2)c1ccc(Cl)cc1 | PAMPA | 200 µM, 5 h, pH 7.4 | 1.7 ×10⁻⁶ cm/s
NC(=O)[C@@H]1CC(F)(F)CN1C(=O)c1ccc(N2CC(F)(F)C2)c(OCC2CC2)n1 | PAMPA |  | 5.23 ×10⁻⁶ cm/s
